The text below walks through data of ChEMBL document CHEMBL1156138, “Identification of novel agonists of the integrin CD11b/CD18” (Bioorg Med Chem Lett, 2009).

As usually defined, the EC50 is the midpoint of the concentration-response curve.

The target in one test is Integrin alpha-M/beta-2 (Homo sapiens, UniProt P05107+P11215). The test is described as follows: Agonist activity at CD11b/CD18 expressed in K562 cells assessed as increase in cell adhesion to fibrinogen. The class given is functional, cell-based. The following applies: k562. An outline of the steps: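 K562 cells stably transfected with wild-type CD11b/CD18 were tested for compound-induced adhesion to immobilized fibrinogen. The assay was a no-wash cell-adhesion format in TBS containing 1 mM each Ca2+ and Mg2+. Compounds were tested over a range of concentrations. EC50 was taken as the concentration giving a 50% increase in cell adhesion.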
Sequence of Integrin alpha-M/beta-2 (P05107 23-769 limits assumed, other chains not shown): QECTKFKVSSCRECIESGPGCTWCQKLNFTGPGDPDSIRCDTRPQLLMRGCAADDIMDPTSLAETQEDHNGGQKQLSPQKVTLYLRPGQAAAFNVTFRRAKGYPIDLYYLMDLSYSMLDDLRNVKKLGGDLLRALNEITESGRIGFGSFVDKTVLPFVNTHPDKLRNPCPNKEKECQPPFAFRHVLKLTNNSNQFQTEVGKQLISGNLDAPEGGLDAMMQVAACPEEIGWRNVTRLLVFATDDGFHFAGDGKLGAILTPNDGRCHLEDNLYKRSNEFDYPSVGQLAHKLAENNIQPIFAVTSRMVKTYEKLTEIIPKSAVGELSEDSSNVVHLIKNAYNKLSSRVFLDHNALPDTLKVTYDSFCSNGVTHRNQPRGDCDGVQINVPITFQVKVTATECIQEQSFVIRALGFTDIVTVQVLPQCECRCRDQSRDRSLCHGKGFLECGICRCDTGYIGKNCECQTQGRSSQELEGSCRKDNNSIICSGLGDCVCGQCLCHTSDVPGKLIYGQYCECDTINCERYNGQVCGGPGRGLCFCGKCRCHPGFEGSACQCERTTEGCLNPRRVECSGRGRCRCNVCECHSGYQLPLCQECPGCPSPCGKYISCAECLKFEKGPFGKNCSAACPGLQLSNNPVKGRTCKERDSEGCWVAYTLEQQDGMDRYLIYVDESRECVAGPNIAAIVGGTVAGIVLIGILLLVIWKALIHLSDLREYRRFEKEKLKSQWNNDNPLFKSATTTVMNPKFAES
As for `COC(=O)CN1C(=O)S/C(=C\c2ccc(-c3ccc(C(=O)O)cc3)o2)C1=O`, the EC50 result is given as “Not Active”.

With `O=C(CN1C(=O)S/C(=C\c2ccc(-c3ccc(Cl)cc3Cl)o2)C1=O)Nc1ccccc1F`, the EC50 result is “Not Active”.

`COC(=O)CN1C(=O)S/C(=C\c2ccc(Sc3ccccc3)o2)C1=O`: the EC50 result is on record as “Not Active”.

Consider `NS(=O)(=O)c1ccc(N2C(=O)S/C(=C\c3ccc(Cc4ccccc4)o3)C2=O)cc1`, for which the EC50 result is on record as “Not Active”.

Regarding `CCCN1C(=O)S/C(=C\c2ccc(-c3ccc(Cl)cc3Cl)o2)C1=O`, the half-maximal effective concentration (EC50) result is on record as “Not Active”.

On to `CCOC(=O)CN1C(=O)S/C(=C\c2ccc(N3CCOCC3)o2)C1=O`, for which the EC50 entry is “Not Active”.

For the molecule `CCOC(=O)CN1C(=O)S/C(=C\c2ccc(-c3ccc(C(=O)O)cc3C)o2)C1=O`, the EC50 entry is on record as “Not Active”.

As for `Cc1ccc(/C=C2\SC(=O)N(C)C2=O)o1`, the concentration for a half-maximal effect (EC50) result is “Not Active”.

For `COC(=O)C(C)N1C(=O)S/C(=C\c2ccc(-c3ccc(Cl)cc3Cl)o2)C1=O` (configuration not stated), the EC50 result is listed as “Not Active”.

Staying with this test, now noted: read-out: EC50.
On to `Cc1cccc(NC(=O)CN2C(=O)S/C(=C\c3ccc(-c4ccccc4)o3)C2=O)c1`, for which the concentration giving a half-maximal response (EC50) came out at 22.3 µM.

`CCOC(=O)CN1C(=O)S/C(=C\c2ccc(N3CCCC3)o2)C1=O`: the EC50 amounted to 23.2 µM.

In the case of `O=C(CN1C(=O)S/C(=C\c2ccc(-c3ccc(Cl)cc3Cl)o2)C1=O)c1ccccc1`, the EC50 turned out to be 35.6 µM.

As for `CCOC(=O)CN1C(=O)S/C(=C\c2ccc(-c3ccc(Cl)cc3Cl)o2)C1=O`, the EC50 is 13.6 µM.

On to `CCOC(=O)CN1C(=O)S/C(=C\c2ccc(-c3ccc(Cl)c(C(=O)O)c3)o2)C1=O`, for which the EC50 is > 50 µM.

With `CCOC(=O)CN1C(=O)S/C(=C\c2ccc(-c3ccc(C)cc3Br)o2)C1=O`, the EC50 was 18.6 µM.

For the molecule `Cc1cccc(NC(=O)CN2C(=O)/C(=C/c3ccc(Cc4ccco4)o3)SC2=S)c1`, the EC50 is 18 µM.

On to `Cc1ccc(C(=O)CN2C(=O)S/C(=C\c3ccc(-c4ccc(Cl)cc4)o3)C2=O)cc1`, for which the EC50 is > 50 µM.

For the molecule `CCOC(=O)CN1C(=O)S/C(=C\c2ccc(-c3cc(C(=O)O)ccc3Cl)o2)C1=O`, the EC50 came to 40.9 µM.

With `O=C1S/C(=C\c2ccc(-c3ccc(Cl)cc3Cl)o2)C(=O)N1c1ccccc1`, the EC50 is > 50 µM.

Turning to `CCOC(=O)CN1C(=O)S/C(=C\c2ccc(-c3ccc(Br)cc3)o2)C1=O`, the EC50 worked out at 40.4 µM.

As for `CCOC(=O)CN1C(=O)S/C(=C\c2ccc(-c3ccccc3)o2)C1=O`, the EC50 came out at 10.5 µM.

System in another test: not listed separately
Description: Selectivity ratio for CD11b/CD18 over CD11a/CD18.
Details: not given; call rule not given here
`CCOC(=O)CN1C(=O)S/C(=C\c2ccc(-c3ccc(Cl)cc3Cl)o2)C1=O`: the Ratio is 2.
